Measurements from paper PMC3354652 (Cancer Discovery, 2012).
“Also recorded” adds a separate entry of the source.

Columns and labels:
RIP-Tag2 tumors [1] = experiment: Tumor vascularity; format: in vivo, mouse; details: for tumor vascularity / intratumoral hypoxia: RIP-Tag2 mice treated from age 14 to 17 weeks; for HIF-1α protein by western blot: RIP-Tag2 tumors
Panc-1 tumors = experiment: Orthotopic Panc-1 pancreatic adenocarcinomas in nude mice; format: in vivo, mouse
RIP-Tag2 mice [2] = experiment: Liver metastasis; format: in vivo, mouse
[3] = system: Snail1, N-cadherin, vimentin; experiment: Western blot of mesenchymal markers in RIP-Tag2 tumors; format: in vivo, mouse; details: for bands for Snail1, N-cadherin and vimentin in western blots: RIP-Tag2 tumors treated from age 14 to 15 weeks
Procedure, shortened: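 Tumors came from RIP-Tag2 mice treated from age 14 to 15 weeks with vehicle, anti-VEGF antibody, a kinase inhibitor, or a combination. Snail1, N-cadherin and vimentin were immunoblotted in tumor lysates. Bands were quantified by densitometry and expressed as fold over vehicle. Groups had 4-8 surviving mice. Groups were compared by Student's t test or ANOVA with Fisher's multiple-comparison test.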

RIP-Tag2 tumors [4] = experiment: Tumor size; format: in vivo, mouse; details: RIP-Tag2 mice treated from age 14 to 17 weeks
RIP-Tag2 mice [5] = experiment: Survival of RIP-Tag2 mice; format: in vivo, mouse
RIP-Tag2 tumors [6] = experiment: Tumor invasion; format: in vivo, mouse
RIP-Tag2 tumors [7] = details: RIP-Tag2 mice; cited from earlier work
c-Met = c-Met mRNA, total c-Met and phospho-c-Met in RIP-Tag2 tumors; format: in vivo, mouse; details: RIP-Tag2 tumors treated from age 14 to 15 weeks
[8] = RIP-Tag2 mice age 14 to 17 weeks, vs corresponding group without PF-04217903
[9] = RIP-Tag2 mice treated from age 14 to 17 weeks
[10] = RIP-Tag2 mice treated from age 14 to 20 weeks
[11] = western blot, treated from age 14 to 15 weeks

With `OCCn1cc(-c2cnc3nnn(Cc4ccc5ncccc5c4)c3n2)cn1` [PF-04217903] the “tumor vascularity” value (RIP-Tag2 tumors [1]) was “no reduction in overall vascularity”, the “HIF-1α protein by western blot” value (RIP-Tag2 tumors [1]) was “not increased” and the “vascular pruning and intratumoral hypoxia” value (Panc-1 tumors; 3 weeks treatment) was “little effect”. The “average decrease in volume of metastases (metastatic tumor burden)” value (RIP-Tag2 mice [2]; [8]) was 78%, the “reduction in mean diameter of liver metastases when PF-04217903 was combined” value (RIP-Tag2 mice [2]; [8]) was 40% and the “mice with liver metastases visible microscopically” value (RIP-Tag2 mice [2]; [9]) was 1 of 7 and one of 7. The “bands for Snail1, N-cadherin and vimentin in western blots” value [3] was “weaker”.

With `COc1cc2nccc(Oc3ccc(NC(=O)C4(C(=O)Nc5ccc(F)cc5)CC4)cc3)c2cc1OC` [XL184, cabozantinib] the “reduction in tumor vascularity” value (RIP-Tag2 tumors [1]; RIP-Tag2 mice, 3 weeks treatment) was 79%, the liver micrometastases found (RIP-Tag2 mice [2]; RIP-Tag2 mice treated from age 10 to 14 weeks, 5 mice) was “none” and the “mice with liver metastases visible microscopically” value (RIP-Tag2 mice [2]; [9]) was “none were detected; also recorded: None of 5”. For the same compound, the “mice with small liver metastases” value (RIP-Tag2 mice [2]; [10]) was 5 of 6, the “number of liver metastases per sectional area” value (RIP-Tag2 mice [2]; [10]) was 0.3 ± 0.2 metastases/mm^2 and the “mean sectional area of tumors” value (RIP-Tag2 tumors [4]) was 0.7 ± 0.1 mm^2. For the same compound, the “mice surviving until the experiment ended at age 20 weeks” value (RIP-Tag2 mice [5]; RIP-Tag2 mice treated from 14 weeks of age) was “all”, the “overall survival versus vehicle or anti-VEGF antibody” value (RIP-Tag2 mice [5]; RIP-Tag2 mice treated from age 10 to 14 weeks) was “better overall survival” and the “survival at 20 weeks” value (RIP-Tag2 mice [5]; RIP-Tag2 mice, treatment beginning at age 14 weeks, n = 6) was 100%. The “bands for Snail1, N-cadherin and vimentin in western blots” value [3] was “less Snail1, N-cadherin, and vimentin”, the “area density of trapped amylase-positive acinar cells in tumors” value (RIP-Tag2 tumors [6]; [9]) was 2.6 ± 0.4% and the “fewer amylase-positive (trapped acinar) cells than 14-week old onset controls” value (RIP-Tag2 tumors [6]; RIP-Tag2 mice treated from age 14 to 17 weeks, onset controls 4.8 ± 0.5%) was 46%. For the same compound, the “tumor shape and invasiveness” value (RIP-Tag2 tumors [6]; younger RIP-Tag2 mice treated from age 10 to 14 weeks) was “rounder and less invasive”.

For `COc1cc2c(Oc3ccc(NC(=O)C4(C(=O)Nc5ccc(F)cc5)CC4)cc3F)ccnc2cc1OCCCN1CCOCC1` [XL880, foretinib], the “invasion and tumor cells in the liver” value (RIP-Tag2 tumors [7]) is listed as “decreases invasion and the appearance of tumor cells in the liver” and the “tumor growth” value (RIP-Tag2 tumors [7]) is listed as “slows tumor growth”.

In the case of `CCN(CC)CCNC(=O)c1c(C)[nH]c(/C=C2\C(=O)Nc3ccc(F)cc32)c1C` [sunitinib], the “intratumoral hypoxia” value (RIP-Tag2 tumors [1]) is reported as “greater hypoxia”, the “tumor vascularity” value (RIP-Tag2 tumors [1]) is reported as “fewer blood vessels” and the “HIF-1α protein by western blot” value (RIP-Tag2 tumors [1]) is reported as “greater”. The “intratumoral hypoxia assessed by pimonidazole staining” value (Panc-1 tumors; 3 weeks treatment) was “doubling”, the “invasiveness reflected by intratumoral acinar cells stained for amylase” value (Panc-1 tumors; 3 weeks treatment) was “exaggerated” and the “reduction in tumor vascularity” value (Panc-1 tumors; 3 weeks treatment) was 75%. The “tumor growth by bioluminescence imaging” value (Panc-1 tumors; 3 weeks treatment) was “grew slower”, the “mice with micrometastases in the liver” value (Panc-1 tumors; early stage) was 4 of 6 and the “number of liver metastases per sectional area” value (RIP-Tag2 mice [2]; 17-week old RIP-Tag2 mice treated for 3 weeks) was 1.3 ± 1.2 metastases/mm^2. The “number of liver metastases compared to the 17-week old vehicle group” value (RIP-Tag2 mice [2]; [9]) was “twice”, the “size of liver metastases compared to vehicle group” value (RIP-Tag2 mice [2]; [9]) was 4 times and the “mean diameter of liver metastases” value (RIP-Tag2 mice [2]; RIP-Tag2 mice treated from age 14 to 17 weeks, vehicle 90 ± 9 μm) was 369 ± 267 μm. For the same compound, the “c-Met mRNA expression, fold the control value” (c-Met) was 6 fold, the “mean sectional area of tumors” value (RIP-Tag2 tumors [4]) was 3.7 ± 0.8 mm^2 and the “sectional area of tumors, less than age-matched vehicle controls” value (RIP-Tag2 tumors [4]) was 78%. The “survival during the 3-week treatment” value (RIP-Tag2 mice [5]; RIP-Tag2 mice, age 14 to 17 weeks, vehicle 42%) was 80%, the “N-cadherin densitometry value, times greater than vehicle” value [3, 11] was 10 times and the “Snail1 densitometry value, times greater than vehicle” value [3, 11] was 3 times. The “vimentin densitometry value, times greater than vehicle” value [3, 11] was 5 times and the “tumor invasiveness: Invasion index and trapped acinar cells” value (RIP-Tag2 tumors [6]; [9]) was “significantly greater”.

With `C[C@@H](Oc1cc(-c2cnn(C3CCNCC3)c2)cnc1N)c1c(Cl)ccc(F)c1Cl` [PF-02341066, crizotinib] the “intratumoral hypoxia” value (RIP-Tag2 tumors [1]) was “did not change”, the “tumor vascularity” value (RIP-Tag2 tumors [1]) was “did not change” and the “liver metastases found per mouse” value (RIP-Tag2 mice [2]; RIP-Tag2 mice treated for 3 weeks, vehicle average of 20 per mouse) was 4. For the same compound, the “mice with liver metastases visible microscopically” value (RIP-Tag2 mice [2]; [9]) was 3 of 4 and the “tumor invasiveness: Invasion index and trapped acinar cells” value (RIP-Tag2 tumors [6]; [9]) was “reduced invasiveness”.
